These results are taken from ChEMBL document CHEMBL1126550, “Nanomolar-affinity, non-peptide oxytocin receptor antagonists” (J Med Chem, 1993).

One experiment concerns the target Vasopressin V1 receptor (Rattus norvegicus, UniProt P48974+P30560). The experiment can be described thus: Inhibition of radioligand [3H]AVP binding to the vasopressin V1 receptor in rat liver tissue. The procedure, abridged: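 Crude membranes from male rat liver (V1 sites) competed with 1 nM [3H]AVP (80–90 Ci/mmol). Equilibrium 30 min, 30 °C, buffer 100 mM Tris-HCl, 5 mM MgCl2, 0.1% BSA, 50 μM PMSF, 50 μg/mL bacitracin, pH 8.0. 10 μM unlabeled AVP for nonspecific binding. Filtration through glass-fiber filters. IC50 from linear regression over seven concentrations.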

The next experiment deals with T1, Oxytocin receptor (Rattus norvegicus, UniProt P70536).
T1 sequence (P70536 whole entry): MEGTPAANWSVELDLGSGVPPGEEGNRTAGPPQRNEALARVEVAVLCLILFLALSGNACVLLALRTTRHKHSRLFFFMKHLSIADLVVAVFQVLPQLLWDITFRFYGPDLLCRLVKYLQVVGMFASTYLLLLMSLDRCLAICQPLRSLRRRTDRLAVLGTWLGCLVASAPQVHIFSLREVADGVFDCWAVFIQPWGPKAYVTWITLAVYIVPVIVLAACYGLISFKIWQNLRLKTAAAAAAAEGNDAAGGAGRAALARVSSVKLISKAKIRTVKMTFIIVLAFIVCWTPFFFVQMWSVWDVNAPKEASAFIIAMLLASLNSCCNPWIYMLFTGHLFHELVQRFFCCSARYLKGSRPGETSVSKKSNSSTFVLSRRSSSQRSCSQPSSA
The experiment can be described thus: Inhibition of radioligand [3H]oxytocin binding at the oxytocin (OT) receptor in rat uterine tissue. The procedure, abridged:
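Uteri taken from rats given diethylstilbestrol dipropionate (0.3 mg/kg ip, 18–24 h before), crude membranes. 1 nM [3H]OT (30–60 Ci/mmol), equilibrium 60 min at 22 °C in 50 mM Tris-HCl, 5 mM MgCl2, 0.1% BSA, pH 7.4. Nonspecific binding with 1 mM unlabeled OT. Filtered on glass fiber. Initial single-concentration screen, then IC50 from seven concentrations by linear regression.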

The target of another experiment is Vasopressin V2 receptor (Rattus norvegicus, UniProt Q00788). The experiment can be described thus: Inhibition of radioligand [3H]-AVP binding to the vasopressin V2 receptor in rat kidney tissue. The procedure, abridged:
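[3H]AVP (80–90 Ci/mmol) at 2 nM competed on crude membranes from male rat kidney medulla (V2 sites). Equilibrium 30 min at 30 °C in 100 mM Tris-HCl, 5 mM MgCl2, 0.1% BSA, 50 μM PMSF, 50 μg/mL bacitracin, pH 8.0. Nonspecific binding with 10 μM unlabeled AVP. Glass-fiber filtration. IC50 by linear regression of % inhibition vs log concentration, seven concentrations.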

Sequence of Vasopressin V2 receptor (Q00788 whole entry): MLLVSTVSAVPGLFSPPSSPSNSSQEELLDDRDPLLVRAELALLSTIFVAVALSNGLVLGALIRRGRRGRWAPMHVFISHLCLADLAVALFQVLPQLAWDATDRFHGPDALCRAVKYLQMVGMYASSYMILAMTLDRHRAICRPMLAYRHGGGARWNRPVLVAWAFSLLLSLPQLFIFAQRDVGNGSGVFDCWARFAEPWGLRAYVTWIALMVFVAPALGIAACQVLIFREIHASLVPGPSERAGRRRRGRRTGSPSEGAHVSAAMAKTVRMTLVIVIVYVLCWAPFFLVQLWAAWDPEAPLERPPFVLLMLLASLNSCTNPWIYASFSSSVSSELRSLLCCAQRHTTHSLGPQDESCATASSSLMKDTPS

Take `CC1(C)[C@@H]2CC[C@@]1(CS(=O)(=O)N1CCC3(CCc4ccccc43)CC1)[C@@H](N1C(=O)CN(Cc3c[nH]cn3)C1=O)C2`: the IC50 (usually the point on the concentration scale where inhibition reaches its midpoint) at Vasopressin V1 receptor worked out at 0.37 µM; on Oxytocin receptor it was 0.012 µM; at Vasopressin V2 receptor it was 0.94 µM.

In the case of `CCN(CC)C(CCS(C)(=O)=O)C(=O)N[C@H]1C[C@H]2CC[C@]1(CS(=O)(=O)N1CCC3(CCc4ccccc43)CC1)C2(C)C` (some centres not stated), the IC50 at Vasopressin V1 receptor was 2.1 µM; at Oxytocin receptor, 0.03 µM; at Vasopressin V2 receptor, 1.5 µM.

As to `CC1(C)[C@@H]2CC[C@@]1(CS(=O)(=O)N1CCC3(CCc4ccccc43)CC1)[C@@H](N1C(=O)CN(Cc3nn[nH]n3)C1=O)C2`, the IC50 at Vasopressin V1 receptor worked out at 2 µM; on Oxytocin receptor, 0.049 µM; on Vasopressin V2 receptor, 4.4 µM.

Take `CC1(C)[C@@H]2CC[C@@]1(CS(=O)(=O)N1CCC3(CCc4ccccc43)CC1)[C@@H](NC(=O)CN1CC[C@H](N)C1=O)C2`: the IC50 turned out to be 2.7 µM on Vasopressin V1 receptor, 0.061 µM at Oxytocin receptor and 8.4 µM on Vasopressin V2 receptor.

In the case of `CC1CCC(=O)N1[C@H]1C[C@H]2CC[C@]1(CS(=O)(=O)N1CCC3(CCc4ccccc43)CC1)C2(C)C` (some centres not stated), the IC50 was found to be 3.5 µM at Vasopressin V1 receptor, 0.18 µM on Oxytocin receptor and 9.3 µM on Vasopressin V2 receptor.

In the case of `CC1(C)[C@@H]2CC[C@@]1(CS(=O)(=O)N1CCC3(CCc4ccccc43)CC1)[C@@H](NC(=O)C(CCS(C)(=O)=O)NC(=O)CN)C2` (some centres not stated), the half-inhibitory concentration (IC50) at Vasopressin V1 receptor was 0.44 µM; on Oxytocin receptor, 0.0041 µM; at Vasopressin V2 receptor it was 1.1 µM.

In the case of `Cc1[nH]cnc1C(=O)N[C@H]1C[C@H]2CC[C@]1(CS(=O)(=O)N1CCC3(CCc4ccccc43)CC1)C2(C)C`, the IC50 was more than 3 µM at Vasopressin V1 receptor, 0.15 µM on Oxytocin receptor and more than 3 µM at Vasopressin V2 receptor.

For `CC1(C)[C@@H]2CC[C@@]1(CS(=O)(=O)N1CCC3(C=Cc4ccccc43)CC1)[C@@](O)(CCNC(=O)c1ccncc1)C2`, the figures for the concentration for half-maximal inhibition (IC50) at Vasopressin V1 receptor, on Oxytocin receptor and on Vasopressin V2 receptor were more than 1 µM, 0.079 µM and more than 1 µM, respectively.

In the case of `CCC(C)(C)C(=O)NCC[C@@]1(O)C[C@H]2CC[C@]1(CS(=O)(=O)N1CCC3(C=Cc4ccccc43)CC1)C2(C)C`, the IC50 was 2.3 µM on Vasopressin V1 receptor, 0.045 µM on Oxytocin receptor and 13 µM on Vasopressin V2 receptor.

Take `Cn1cnc(CC(=O)N[C@H]2C[C@H]3CC[C@]2(CS(=O)(=O)N2CCC4(CCc5ccccc54)CC2)C3(C)C)c1`: the IC50 was 4.5 µM on Vasopressin V1 receptor, 0.065 µM at Oxytocin receptor and 9.4 µM at Vasopressin V2 receptor.

Turning to `CC1(C)[C@@H]2CC[C@@]1(CS(=O)(=O)N1CCC3(CCc4ccccc43)CC1)[C@@H](NC(=O)Cc1ccccc1)C2`, the IC50 on Vasopressin V1 receptor amounted to 2.7 µM; at Oxytocin receptor, 0.25 µM; at Vasopressin V2 receptor it was 46 µM.

Take `CC1(C)[C@@H]2CC[C@@]1(CS(=O)(=O)N1CCC3(CCc4ccccc43)CC1)[C@@H](N1CCC(N)C1=O)C2` (some centres not stated): the IC50 at Vasopressin V1 receptor is 1.7 µM; on Oxytocin receptor it was 0.06 µM; on Vasopressin V2 receptor, 5.5 µM.

On to `CC1(C)[C@@H]2CC[C@@]1(CS(=O)(=O)N1CCC3(C=Cc4ccccc43)CC1)[C@@](O)(CC#N)C2`, for which the IC50 on Vasopressin V1 receptor was more than 10 µM; at Oxytocin receptor it was 0.77 µM; on Vasopressin V2 receptor it was more than 10 µM.

Take `CC1(C)[C@@H]2CC[C@@]1(CS(=O)(=O)N1CCC3(CCc4ccccc43)CC1)[C@@H](N1C(=O)NC(CNc3n[nH]c(N)n3)C1=O)C2` (some centres not stated): the IC50 at Vasopressin V1 receptor worked out at 0.12 µM; at Oxytocin receptor, 0.0067 µM; on Vasopressin V2 receptor it was 0.45 µM.

As for `CC1(C)[C@@H]2CC[C@@]1(CS(=O)(=O)N1CCC3(CCc4ccccc43)CC1)[C@@H](NC(N)=O)C2`, the half-maximal inhibitory concentration (IC50) was more than 3 µM on Vasopressin V1 receptor, 0.46 µM on Oxytocin receptor and more than 3 µM on Vasopressin V2 receptor.

As to `CC1(C)[C@@H]2CC[C@@]1(CS(=O)(=O)N1CCC3(C=Cc4ccccc43)CC1)[C@@](O)(CCNC(=O)Cc1ccncc1)C2`, the IC50 on Vasopressin V1 receptor is 3 µM; at Oxytocin receptor it was 0.11 µM; on Vasopressin V2 receptor, more than 3 µM.

For `CC1(C)[C@@H]2CC[C@@]1(CS(=O)(=O)N1CCC3(C=Cc4ccccc43)CC1)C1(CNC(=O)O1)C2` (some centres not stated), the IC50 on Vasopressin V1 receptor is more than 10 µM; at Oxytocin receptor, more than 1 µM; on Vasopressin V2 receptor it was more than 10 µM.

On to `CC1(C)[C@@H]2CC[C@@]1(CS(=O)(=O)N1CCC3(C=Cc4ccccc43)CC1)[C@@](O)(CNC(=O)Cc1c[nH]cn1)C2`, for which the results for the IC50 on Vasopressin V1 receptor, at Oxytocin receptor and on Vasopressin V2 receptor were more than 0.3 µM, 0.045 µM and more than 3 µM, respectively.

In the case of `CC1(C)[C@@H]2CC[C@@]1(CS(=O)(=O)N1CCC3(CCc4ccccc43)CC1)[C@@H](NC(=O)CCC1CCCNC1)C2` (some centres not stated), the IC50 on Vasopressin V1 receptor was 0.71 µM; at Oxytocin receptor, 0.03 µM; on Vasopressin V2 receptor, 5.2 µM.

Turning to `CC(=O)NC[C@@]1(O)C[C@H]2CC[C@]1(CS(=O)(=O)N1CCC3(C=Cc4ccccc43)CC1)C2(C)C`, the IC50 was more than 1 µM at Vasopressin V1 receptor, 0.13 µM at Oxytocin receptor and 10 µM on Vasopressin V2 receptor.

Turning to `CC1(C)[C@@H]2CC[C@@]1(CS(=O)(=O)N1CCC3(CCc4ccccc43)CC1)[C@@H](N1C(=O)CN(CC(=O)O)C1=O)C2`, the IC50 at Vasopressin V1 receptor was more than 0.3 µM; at Oxytocin receptor, 0.048 µM; on Vasopressin V2 receptor it was more than 0.3 µM.

Take `CC1(C)[C@@H]2CC[C@@]1(CS(=O)(=O)N1CCC3(CCc4ccccc43)CC1)[C@@H](NC(=O)Cc1[nH]cnc1Br)C2`: the IC50 came out at 8.1 µM on Vasopressin V1 receptor, 0.11 µM at Oxytocin receptor and 15 µM on Vasopressin V2 receptor.

Take `CC1(C)[C@@H]2CC[C@@]1(CS(=O)(=O)N1CCC3(CCc4ccccc43)CC1)[C@@H](N1C(=O)NC(CC(=O)O)C1=O)C2` (some centres not stated): the IC50 at Vasopressin V1 receptor worked out at 1.9 µM; on Oxytocin receptor, 0.05 µM; at Vasopressin V2 receptor, 4.1 µM.

Regarding `CC1(C)[C@@H]2CC[C@@]1(CS(=O)(=O)N1CCC3(CCc4ccccc43)CC1)[C@@H](NC(=O)C(N)CS(N)(=O)=O)C2` (some centres not stated), the values for the IC50 at Vasopressin V1 receptor, at Oxytocin receptor and on Vasopressin V2 receptor were 2.9 µM, 0.2 µM and 14 µM, respectively.

With `CC1(C)[C@@H]2CC[C@@]1(CS(=O)(=O)N1CCC3(C=Cc4ccccc43)CC1)[C@@](O)(CNC(=O)C(N)CCS(C)(=O)=O)C2` (some centres not stated), the figures for the IC50 at Vasopressin V1 receptor, at Oxytocin receptor and at Vasopressin V2 receptor were 3.7 µM, 0.11 µM and 9.2 µM, respectively.

As for `CC1(C)[C@@H]2CC[C@@]1(CS(=O)(=O)N1CCC3(CCc4ccccc43)CC1)[C@@H](NC(=O)Cc1csc(N)n1)C2`, the values for the IC50 on Vasopressin V1 receptor, at Oxytocin receptor and at Vasopressin V2 receptor were more than 3 µM, 0.17 µM and more than 3 µM, respectively.

For the molecule `CC1(C)[C@@H]2CC[C@@]1(CS(=O)(=O)N1CCC3(CCc4ccccc43)CC1)[C@H](NC(=O)Cc1c[nH]cn1)C2`, the figures for the IC50 at Vasopressin V1 receptor, on Oxytocin receptor and on Vasopressin V2 receptor were 5.1 µM, 0.83 µM and 13 µM, respectively.

On to `CC1(C)[C@@H]2CC[C@@]1(CS(=O)(=O)N1CCC3(C=Cc4ccccc43)CC1)[C@@](O)(CNC(=O)c1cccnc1)C2`, for which the IC50 on Vasopressin V1 receptor came to 1.5 µM; at Oxytocin receptor, 0.1 µM; at Vasopressin V2 receptor, 6.8 µM.

As for `CC1(C)[C@@H]2CC[C@@]1(CS(=O)(=O)N1CCC3(CCc4ccccc43)CC1)[C@](O)(CNC(=O)C(N)CS(C)(=O)=O)C2` (some centres not stated), the IC50 at Vasopressin V1 receptor is 1.1 µM; at Oxytocin receptor it was 0.04 µM; at Vasopressin V2 receptor it was 3 µM.

As for `CNC1CCN([C@H]2C[C@H]3CC[C@]2(CS(=O)(=O)N2CCC4(CCc5ccccc54)CC2)C3(C)C)C1=O` (some centres not stated), the figures for the IC50 at Vasopressin V1 receptor, at Oxytocin receptor and at Vasopressin V2 receptor were 4.7 µM, 0.21 µM and 12 µM, respectively.

Take `CC1(C)[C@@H]2CC[C@@]1(CS(=O)(=O)N1CCC3(C=Cc4ccccc43)CC1)[C@@](O)(CN1C(=O)CCC1=O)C2`: the IC50 is 3 µM at Vasopressin V1 receptor, 0.11 µM on Oxytocin receptor and more than 3 µM at Vasopressin V2 receptor.

In the case of `CC(C)[C@H](NC(=O)Cc1c[nH]cn1)C(=O)NC[C@@]1(O)C[C@H]2CC[C@]1(CS(=O)(=O)N1CCC3(C=Cc4ccccc43)CC1)C2(C)C`, the IC50 at Vasopressin V1 receptor was determined as 0.067 µM; on Oxytocin receptor, 0.0083 µM; on Vasopressin V2 receptor, 0.54 µM.

Take `CC1(C)[C@@H]2CC[C@@]1(CS(=O)(=O)N1CCC3(CCc4ccccc43)CC1)[C@@H](NC(=O)[C@H](N)CCS(C)(=O)=O)C2`: the figures for the IC50 on Vasopressin V1 receptor, at Oxytocin receptor and on Vasopressin V2 receptor were 5.2 µM, 0.045 µM and 12 µM, respectively.

For the molecule `CC1(C)[C@@H]2CC[C@@]1(CS(=O)(=O)N1CCC3(CCc4ccccc43)CC1)[C@@H](NC(=O)CC1CCCNC1)C2` (some centres not stated), the IC50 is 1.5 µM on Vasopressin V1 receptor, 0.13 µM at Oxytocin receptor and 12 µM at Vasopressin V2 receptor.
